Measurements from ChEMBL document CHEMBL1154677, “Microtubule-stabilizing activity of zampanolide, a potent macrolide isolated from the Tongan marine sponge Cacospongia mycofijiensis” (J Med Chem, 2009).
Activity calls are given as the source filed them. The calls are words filed in the database; no cut-off is given here.

Assays:
1A9 [1] = assay: Cytotoxicity against human 1A9 cells assessed as interphase cells with microtubule bundles at 5 nM after 12 hrs by immunocytochemistry; type: functional
How it was run: (§1)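 1A9 cells on glass coverslips attached 24 h, then dosed at 0-20 nM for 12 h. Fixed in ice-cold methanol/acetone 1:1, blocked with 5% BSA in PBST, stained with anti-α-tubulin and Alexa 488 secondary plus DAPI, viewed by confocal microscopy. Percent of interphase cells with bundles and mitotic cells with multiple asters scored; n = 3 preparations.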

1A9 [2] = assay: Cytotoxicity against human 1A9 cells assessed as interphase cells with microtubule bundles at 10 nM after 12 hrs by immunocytochemistry; type: functional; how it was run: as §1
1A9 [3] = assay: Cytotoxicity against human 1A9 cells assessed as interphase cells with microtubule bundles at 20 nM after 12 hrs by immunocytochemistry; type: functional; how it was run: as §1
1A9 [4] = assay: Cytotoxicity against human 1A9 cells assessed as mitotic cells with multiple asters at 5 nM after 12 hrs by immunocytochemistry; type: functional; how it was run: as §1
1A9 [5] = assay: Cytotoxicity against human 1A9 cells assessed as mitotic cells with multiple asters at 10 nM after 12 hrs by immunocytochemistry; type: functional; how it was run: as §1
1A9 [6] = assay: Cytotoxicity against human 1A9 cells assessed as mitotic cells with multiple asters at 20 nM after 12 hrs by immunocytochemistry; type: functional; how it was run: as §1
[7] = Cytotoxicity against p-glycoprotein overexpressing human A2780AD cells by MTT cell proliferation assay; type: functional, cell-based; conditions: A2780 ADR
How it was run: (§2)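 A2780 parental and P-gp-overexpressing A2780AD ovarian cells in RPMI-1640 with 10% fetal calf serum and 0.25 units/mL insulin.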

HL-60 [8] = assay: Cytotoxicity against human HL60 cells after 48 hrs by MTT assay; type: functional, cell-based; conditions: HL-60, 48 h
How it was run: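 HL-60 in RPMI-1640 with 10% fetal calf serum plus penicillin-streptomycin. 48 h drug exposure, growth by MTT dye reduction, IC50 from dose-response curves; n = 5 preparations.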

1A9 [9] = assay: Cytotoxicity against human 1A9 cells after 72 hrs by MTT assay; type: functional, cell-based; conditions: 1A9, 72 h
How it was run: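 1A9 ovarian carcinoma in RPMI-1640 with 10% fetal calf serum, penicillin-streptomycin and 0.25 units/mL insulin. 72 h exposure, MTT dye reduction, IC50 from dose-response curves; n = 6 preparations.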

HL-60 [10] = assay: Cytotoxicity against human HL60 cells at 2 nM after 24 hrs by Trypan blue exclusion test; type: functional, cell-based
How it was run: (§3)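 HL-60 cells exposed to drug, then viability counted by Trypan blue dye exclusion at 24 h and 48 h; n = 2 preparations.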

HL-60 [11] = assay: Cytotoxicity against human HL60 cells assessed as cell death at 10 nM after 48 hrs by Trypan blue exclusion test; type: functional, cell-based; how it was run: as §3
HL-60 [12] = assay: Cytotoxicity against human HL60 cells assessed as increase in cell diameter after 48 hrs by Giemsa staining; type: functional, cell-based
How it was run: (§4)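 HL-60 cells given 2-8 nM for 48 h, cytospun onto slides, air-dried, fixed in 100% methanol, Giemsa-stained. Cell diameter measured and compared with untreated cells.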

HL-60 [13] = assay: Cytotoxicity against human HL60 cells assessed as increase in cell diameter at 8 nM after 48 hrs by Giemsa staining; type: functional; how it was run: as §4
HL-60 [14] = assay: Cell cycle arrest in human HL60 cells assessed as accumulation in G2/M phase at 2 to 10 nM after 16 hrs by flow cytometry; type: functional, cell-based
How it was run: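 HL-60 cells in RPMI-1640 with 10% fetal calf serum, exposed 16 h over 2-10 nM. Propidium iodide stain, DNA content by flow cytometry, G2/M and subdiploid fractions scored.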

1A9 [15] = assay: Cytotoxicity against human 1A9 cells assessed as interphase cells with microtubule bundles at 8 nM after 12 hrs by immunocytochemistry; type: functional; how it was run: as §1
1A9 [16] = assay: Cytotoxicity against human 1A9 cells assessed as mitotic cells with multiple asters at 8 nM after 12 hrs by immunocytochemistry; type: functional; how it was run: as §1
Tubulin (Homo sapiens) [17] = biological target: T1, Tubulin (Homo sapiens) (UniProt P68371+Q9H4B7+P0DPH7+P68366+Q13509+Q71U36+P04350+Q3ZCM7+P07437+P68363+Q9BQE3+Q6PEY2+Q13885+Q9BVA1+Q9BUF5); assay: Induction of tubulin polymerization in human 1A9 cells after 16 hrs by Western blotting; type: cell-based
How it was run: (§5)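 1A9 cells dosed for 16 h. Lysates split into soluble and particulate fractions at 14000g for 10 min, electrophoresed and immunoblotted for α-tubulin with Cy5 secondary. Percent polymerized = pellet band density / (soluble + pellet) by densitometry; four independent experiments.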

Tubulin (Homo sapiens) [18] = biological target: T1, Tubulin (Homo sapiens); assay: Induction of tubulin polymerization in human 1A9 cells at 100 nM after 16 hrs by Western blotting; type: cell-based; how it was run: as §5
Bos taurus = organism: Bos taurus; assay: Induction of bovine tubulin polymerization at 10 uM after 1hr in presence of 1 mM GTP
How it was run: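 Purified bovine brain tubulin, 2 μM, in 80 mM PIPES, 0.5 mM EGTA, 2 mM MgCl2, 1 mM GTP, pH 6.9, no MAPs. Reaction started by adding drug at 10 μM, 37 °C; ethanol 1% final in controls. A340 read every 30 s for 1 h; three experiments.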

A2780 [19] = assay: Selectivity ratio of IC50 for p-glycoprotein overexpressing human A2780AD cells to IC50 for human A2780 cells; type: functional; how it was run: as §2
A2780 [20] = assay: Cytotoxicity against human A2780 cells by MTT cell proliferation assay; type: functional, cell-based

## CC(=O)O[C@H]1C(=O)[C@@]2(C)[C@H]([C@H](OC(=O)c3ccccc3)[C@]3(O)C[C@H](OC(=O)[C@H](O)[C@@H](NC(=O)c4ccccc4)c4ccccc4)C(C)=C1C3(C)C)[C@]1(OC(C)=O)CO[C@@H]1C[C@@H]2O [PACLITAXEL]
1A9 [1]
  Activity: 13.7%
1A9 [2]
  Activity: 76.5%
1A9 [3]
  Activity: 81.9%
1A9 [4]
  Activity: 6.6%
1A9 [5]
  Activity: 43.3%
1A9 [6]
  Activity: 52.2%
[7]
  IC50: 415 nM

## C=C1C[C@@H]2C/C=C/C(=O)C/C(C)=C\C=C\C(=O)O[C@H]([C@H](O)NC(=O)/C=C\C=C\C)C/C(C)=C/[C@H](C1)O2 [ZAMPANOLIDE]
HL-60 [8]
  IC50: 4.3 nM
1A9 [9]
  IC50: 14.3 nM
HL-60 [10]
  Activity: Active
HL-60 [11]
  Activity: Active
HL-60 [12]
  Activity: Dose-dependent effect
HL-60 [13]
  Activity: 28.7 micrometer
HL-60 [14]
  Activity: Active
1A9 [1]
  Activity: 9.6%
1A9 [15]
  Activity: 28.6%
1A9 [2]
  Activity: 55%
1A9 [3]
  Activity: 74.3%
1A9 [4]
  Activity: 4.3%
1A9 [16]
  Activity: 21.6%
1A9 [5]
  Activity: 51.4%
1A9 [6]
  Activity: 57.3%
Tubulin (Homo sapiens) [17]
  Activity: Dose-dependent effect
Tubulin (Homo sapiens) [18]
  Activity: Active
Bos taurus
  Activity: Active
A2780 [19]
  Ratio IC50: 1.4
A2780 [20]
  IC50: 7.1 nM
[7]
  IC50: 7.5 nM
